Measured values reported in PubChem BioAssay AID651654 (Broad Institute, 2012).
Screen size: about 360,000 compounds; about 740 (0.21%) were called active. For the sample, actives were picked, then their nearest neighbours and some compounds at random. Unmarked numbers belong to inactive results.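 How the source made its calls: active means mean lysis activity across replicates of at least 80%, whatever share of replicates individually reach that level; inactive means mean lysis activity below 80%.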

experiment: Cryptococcus neoformans cell lysis inducers, primary screen, AK release luminescence, single concentration (AID 651654); conditions: C. neoformans lysis, adenylate kinase release luminescence, 4 h; at 15 µM; active compounds read high; normalised: neutral wells 0, clomiphene wells 100
Method in brief: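 Material – Cryptococcus neoformans yeast cells · Quantity – 5 × 10^6 yeast cells/mL · Buffer or medium – YPD medium · Compound – single dose · Timing – 4 h static compound exposure, 37 °C, read 1 h post-reagent · Signal – adenylate kinase release luminescence · Read-out basis – lysis from increased AK signal · Benchmarks – Clomiphene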

SMILES	lysis activity
C[C@@H]1CN([C@@H](C)CO)C(=O)Cc2cc(NC(=O)NC3CCCCC3)ccc2O[C@H]1CN(C)C(=O)Nc1ccc(C(F)(F)F)cc1	51.4%
Cc1ccc(OCC(=O)Nc2ccc(C(=O)O)cc2NC(=O)COc2ccc(C)c(C)c2)cc1C	-1.83%
CN1CCN(C(=O)c2cc3c(c(-c4cccc(-c5ccc(C(=O)N(C)C)cc5)c4)n2)[C@@H](CCO)N([S@](=O)C(C)(C)C)C3)CC1	-8.88%
COc1cccc(NC(=O)N2CC[C@@H]3[C@@H](CO)N(C)c4ccc(-c5cccc(F)c5)cc4[C@@H]32)c1	-11.2%
COCC(=O)Nc1ccc2c(c1)C(=O)N(C)[C@@H]1CC[C@@H](CC(=O)NCc3cccc(F)c3)O[C@@H]1CO2	1.56%
CC(C)NC(=O)N[C@@H]1C=C[C@@H](CC(=O)N2CCCCC2)O[C@@H]1CO	1.39%
COc1cccc(S(=O)(=O)Nc2ccc3c(c2)[C@@H]2C[C@H](CC(=O)NC4CCCCC4)O[C@H](CO)[C@@H]2O3)c1	116% (active)
CO[C@@H]1CN(C)C(=O)c2cc(NC(=O)C3CC3)ccc2OC[C@@H](C)N(Cc2ccc(F)cc2)C[C@@H]1C	1.45%
O=C(c1ccccc1)N1CC[C@H]2[C@H](CO)Nc3ccc(-c4ccc(F)cc4)cc3[C@H]21	21.5%
CN(C)C(=O)C[C@H]1CC[C@@H](NC(=O)C2CC2)[C@@H](CO)O1	-0.137%
Cc1ccc(-c2cnc3c(c2)C(=O)N([C@@H](C)CO)C[C@H](C)[C@H](CN(C)C(=O)c2cccnc2)O3)cc1	-0.96%
COCC(=O)Nc1ccc2c(c1)OC[C@H](C)N(C(=O)Cc1ccccn1)C[C@H](C)[C@@H](OC)CN(C)C2=O	6.59%
C[C@H]1CN([C@@H](C)CO)C(=O)c2cc(NC(=O)Cn3cnnn3)ccc2O[C@H]1CN(C)Cc1ccc(C(=O)O)cc1	-7.7%
C[C@@H]1CN([C@H](C)CO)C(=O)CCCn2cc(nn2)CO[C@@H]1CN(C)Cc1ccccc1C(=O)O	-0.638%
O=C(C[C@@H]1C[C@@H]2c3cc(NS(=O)(=O)c4ccc(F)cc4)ccc3O[C@@H]2[C@@H](CO)O1)N1CCOCC1	-1.76%
CO[C@@H]1CN(C)C(=O)c2ccc(NS(=O)(=O)c3ccc(Cl)cc3)cc2OC[C@H](C)N(C(=O)NC(C)C)C[C@H]1C	-5.3%
COc1ccccc1CNC(=O)C[C@H]1CC[C@@H]2[C@H](COC[C@H](O)CN2Cc2ccccc2)O1	-1.1%
OC[C@@H]1[C@@H](c2ccc(C#CC3(O)CCCC3)cc2)[C@@H]2CN(Cc3cncnc3)CCCCN12	-3.24%
C[C@@H]1CN([C@@H](C)CO)C(=O)Cc2cc(NS(=O)(=O)c3cccs3)ccc2O[C@@H]1CN(C)S(=O)(=O)c1ccc(F)cc1	-1.3%
CCC(=O)N(C)C[C@@H]1Oc2ncc(C#CCc3ccccc3)cc2C(=O)N([C@H](C)CO)C[C@H]1C	1.55%
CCC(=O)N1[C@@H]2CN(C(=O)Nc3ccc(Cl)cc3)c3ccccc3[C@@H]2[C@@H]1CO	-1.93%
O=C(C1CCC1)N1CCCCN2[C@H](CO)[C@H](c3ccc(-c4cccc(F)c4)cc3)[C@H]2C1	4.53%

SMILES	lysis activity
C[C@H](CO)N1C[C@H](C)[C@H](CN(C)C)Oc2c(NC(=O)C3CCOCC3)cccc2C1=O	-4.63%
CC(OC(=O)c1cc2ccccc2[nH]1)C(=O)N(C)c1ccccc1 (centres undefined)	-1.83%
CCC(=O)N(C)C[C@@H]1Oc2cc(C#C[C@H](C)O)ccc2S(=O)(=O)N([C@H](C)CO)C[C@@H]1C	-0.573%
CO[C@@H]1CN(C)C(=O)c2ccc(NS(C)(=O)=O)cc2OC[C@@H](C)N(CC2CC2)C[C@@H]1C	2.22%
CO[C@@H]1CN(C)C(=O)c2cc(NC(=O)C3CC3)ccc2OC[C@@H](C)N(C(=O)c2ccccc2F)C[C@@H]1C	44%
COc1ccccc1C#Cc1ccc2c(c1)O[C@H](CN(C)Cc1cccnc1)[C@@H](C)CN([C@H](C)CO)S2(=O)=O	3.3%
C[C@H](CO)N1C[C@H](C)[C@@H](CN(C)C(=O)c2ccncc2)Oc2ncc(-c3ccncc3)cc2C1=O	-2.74%
C[C@@H]1CN([C@@H](C)CO)C(=O)c2cc(NC(=O)C3CCCCC3)ccc2O[C@@H]1CN(C)Cc1ccc(C(=O)O)cc1	-4.67%
COc1cccc(S(=O)(=O)Nc2ccc3c(c2)[C@H]2C[C@H](CC(=O)N4CCCCC4)O[C@@H](CO)[C@H]2O3)c1	-2.67%
CO[C@H]1CN(C)C(=O)c2cc(NC(=O)Nc3cccc(F)c3)ccc2OC[C@@H](C)N(C)C[C@H]1C	18.3%
O=C(C[C@@H]1C[C@H]2c3cc(NC(=O)Nc4ccccc4)ccc3O[C@H]2[C@@H](CO)O1)NCc1cccnc1	-4.19%
CO[C@@H]1CN(C)C(=O)c2ccc(NC(=O)C3CCC3)cc2OC[C@H](C)NC[C@H]1C	1.85%
C[C@@H]1CCCCO[C@H](CN(C)C(=O)NC2CCCCC2)[C@@H](C)CN([C@H](C)CO)C(=O)c2cc(NS(C)(=O)=O)ccc2O1	3.91%
CC(C)NC(=O)N[C@H]1CC[C@H](CC(=O)NC2Cc3ccccc3C2)O[C@H]1CO	-0.817%
C/C=C/c1ccc2c(c1)O[C@H](CN(C)C(=O)Nc1ccc(OC)cc1)[C@@H](C)CN([C@H](C)CO)S2(=O)=O	-3.44%
C[C@H](CO)N1C[C@H](C)[C@H](CN(C)Cc2ccc(C(F)(F)F)cc2)Oc2c(NC(=O)C3CCOCC3)cccc2C1=O	0.0275%
C[C@@H]1CN([C@@H](C)CO)C(=O)c2cc(NC(=O)Nc3ccc(F)cc3)ccc2O[C@H]1CN(C)CC1CCCCC1	-0.073%
C[C@@H]1CN([C@H](C)CO)C(=O)Cc2cc(NC(=O)Nc3cccc4ccccc34)ccc2O[C@@H]1CN(C)Cc1ccc(C(F)(F)F)cc1	0.378%
COc1ccc(NC(=O)N[C@@H]2C=C[C@H](CC(=O)NC3CCC3)O[C@@H]2CO)cc1	-0.593%
C[C@@H]1CN([C@@H](C)CO)C(=O)Cc2cc(NC(=O)Nc3ccc4c(c3)OCO4)ccc2O[C@@H]1CN(C)CC1CCCCC1	5.47%
COCC(=O)N(C)C[C@@H]1Oc2cc(C#CCC(C)C)ccc2S(=O)(=O)N([C@@H](C)CO)C[C@@H]1C	0.182%
Cc1noc(C)c1NC(=O)N(C)C[C@@H]1Oc2ccc(NC(=O)Nc3cccc4ccccc34)cc2CC(=O)N([C@@H](C)CO)C[C@H]1C	41.1%

SMILES	lysis activity
Cc1ccc(S(=O)(=O)Nc2ccc3c(c2)C(=O)N([C@@H](C)CO)C[C@@H](C)[C@@H](CN(C)Cc2ccc(C(F)(F)F)cc2)OCCCC[C@@H](C)O3)cc1	54.9%
C[C@@H]1CCCCO[C@H](CN(C)C(=O)NC2CCCCC2)[C@H](C)CN([C@H](C)CO)C(=O)c2cc(NC(=O)c3ccncc3)ccc2O1	-2.46%
O=C(Nc1ccccc1)c1cc2ccccc2[nH]1	-9.41%
CO[C@@H]1CN(C)C(=O)c2cc(NC(C)=O)ccc2OC[C@H](C)N(CC2CCCCC2)C[C@@H]1C	-3.61%
COC(=O)C[C@@H]1C[C@H]2c3cc(NC(=O)Nc4ccc(F)cc4)ccc3O[C@H]2[C@@H](CO)O1	-7.03%
COc1ccc(NC(=O)N(C)C[C@@H]2OCCCC[C@@H](C)Oc3ccc(NS(=O)(=O)c4c(C)noc4C)cc3C(=O)N([C@H](C)CO)C[C@@H]2C)cc1	-3%
CCC(=O)N1C[C@@H](C)[C@H](OC)CN(C)C(=O)c2ccc(NC(=O)c3ccc(F)cc3)cc2OC[C@@H]1C	-5.87%
CC(=O)N1[C@H](CO)[C@@H](c2ccc(-c3ccccc3)cc2)[C@H]1CNC(=O)C1CC1	73.3%
CO[C@@H]1CN(C)C(=O)c2cc(NC(=O)Nc3ccc(F)cc3)ccc2OC[C@@H](C)NC[C@@H]1C	-3.48%
CCNC(=O)C[C@@H]1CC[C@H]2[C@@H](COc3ccc(NC(=O)Cc4cccs4)cc3C(=O)N2C)O1	-1.39%
O=C(C[C@@H]1C[C@H]2c3cc(NC(=O)C4CCOCC4)ccc3O[C@H]2[C@@H](CO)O1)NCCN1CCCCC1	60.8%
C[C@H]1CN([C@@H](C)CO)C(=O)c2cccc(NS(=O)(=O)c3cn(C)cn3)c2O[C@@H]1CN(C)CC1CCCCC1	82.6% (active)
CCCNC(=O)[C@@H]1[C@@H](CO)[C@@H]2Cn3c(cccc3=O)[C@H]1N2C(=O)Nc1cc(F)ccc1F	92.3% (active)
C[C@H]1CCCCO[C@H](CN(C)S(=O)(=O)c2cn(C)cn2)[C@@H](C)CN([C@@H](C)CO)C(=O)c2cc(NC(=O)C3CCCCC3)ccc2O1	-1.38%
C[C@@H](NC(=O)C[C@@H]1C=C[C@@H](NC(=O)CN2CCOCC2)[C@H](CO)O1)c1ccccc1	13.5%
C[C@H](CO)N1C[C@H](C)[C@@H](CN(C)Cc2ccc(Oc3ccccc3)cc2)Oc2cc(-c3ccncc3)ccc2S1(=O)=O	-0.269%
C[C@H]1CN([C@@H](C)CO)C(=O)c2ccccc2-c2ccccc2CO[C@H]1CN(C)S(=O)(=O)c1cccc(C#N)c1	82.9% (active)
C[C@H]1CN([C@@H](C)CO)C(=O)Cc2cc(NC(=O)Nc3cccc4ccccc34)ccc2O[C@@H]1CN(C)C	5.63%
C[C@H]1CN([C@@H](C)CO)C(=O)c2cc(NS(C)(=O)=O)ccc2O[C@H]1CN(C)C(=O)Nc1ccc(C(F)(F)F)cc1	2.09%
C/C=C/c1ccc([C@H]2[C@@H](CO)N(C(C)=O)[C@H]2CN(C)S(C)(=O)=O)cc1	-1.56%
